# The source made the active and inactive calls. The calls are words filed in the database; no cut-off is given here.
# Experiments:
# [1] = Intrinsic clearance in human liver microsomes; format: ADME, Microsome; conditions: read-out: CLH
# [2] = molecular target: T1, Monoglyceride lipase (Mus musculus) (UniProt O35678); experiment: Inhibition of MGLL in mouse brain membrane homogenates at 0.001 to 10 uM preincubated for 30 mins followed by FP-Rh addition after 30 mins by gel-based ABPP assay; format: cell membranes
# T1 sequence (whole entry): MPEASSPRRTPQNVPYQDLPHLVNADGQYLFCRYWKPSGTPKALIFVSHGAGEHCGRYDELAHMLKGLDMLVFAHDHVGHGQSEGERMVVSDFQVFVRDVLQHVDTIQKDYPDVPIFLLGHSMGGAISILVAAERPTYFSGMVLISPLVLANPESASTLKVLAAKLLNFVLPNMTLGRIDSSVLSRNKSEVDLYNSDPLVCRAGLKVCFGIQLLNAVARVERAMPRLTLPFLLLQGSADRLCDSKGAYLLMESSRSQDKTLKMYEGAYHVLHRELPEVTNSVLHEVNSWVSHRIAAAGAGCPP
# How it was run: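 Brain membrane homogenates (1 mg/mL protein) were preincubated with 0.001-10 µM inhibitor or DMSO for 30 min at 37°C, then labelled with 1 µM FP-Rh for 30 min at 25°C. Reactions were quenched in SDS-PAGE loading buffer, run on 10% gels and scanned in-gel. MGLL band intensities were normalised to DMSO (100%).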
# [3] = molecular target: T2, Monoacylglycerol lipase ABHD6 (Rattus norvegicus) (UniProt Q5XI64); experiment: Inhibition of ABHD6 in rat brain membrane homogenates at 0.001 to 10 uM preincubated for 30 mins followed by FP-Rh addition after 30 mins by gel-based ABPP assay; format: cell membranes
# T2 sequence (whole entry): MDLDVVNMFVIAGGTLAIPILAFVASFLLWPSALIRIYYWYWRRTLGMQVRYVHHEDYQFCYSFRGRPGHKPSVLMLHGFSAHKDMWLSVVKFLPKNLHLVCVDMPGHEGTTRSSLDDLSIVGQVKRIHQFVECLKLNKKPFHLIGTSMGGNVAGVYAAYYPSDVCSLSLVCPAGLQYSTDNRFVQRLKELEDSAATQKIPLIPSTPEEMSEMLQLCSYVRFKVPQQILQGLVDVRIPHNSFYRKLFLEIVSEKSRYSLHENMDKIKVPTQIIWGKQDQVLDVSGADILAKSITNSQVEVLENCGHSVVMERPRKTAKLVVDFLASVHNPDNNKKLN
# [4] = Tmax in Sprague-Dawley rat at 1 mg/kg, iv or 5 mg/kg, po by LC-MS analysis; format: ADME, organism-based; conditions: in vivo
# How it was run: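 Rats (n = 3 per route) were dosed at 1 mg/kg iv (70% PEG400 in HPBCD/saline) or 5 mg/kg po (70% PEG400 in 0.5% CMC/saline), fasted overnight to 4 h post-dose. Jugular-catheter blood (~100 µL) was sampled to 24 h into 400 µL acetonitrile to stop esterases. Samples were quantified by HPLC-MS/MS, with noncompartmental analysis.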
# [5] = Tmax in Beagle dog at 1 mg/kg, iv or 1 mg/kg, po by LC-MS analysis; format: ADME, organism-based, Canis lupus familiaris; conditions: in vivo
# How it was run: (§1)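 Male beagle dogs (n = 3 per route), 10–12 months old, were dosed at 1 mg/kg iv or po in PEG400/ethanol/PBS (7/2/1), fasted overnight to 2 h post-dose. Peripheral venous blood was sampled to 24 h into K2EDTA and plasma frozen at −80 °C. Plasma was quantified by HPLC-MS/MS, with noncompartmental analysis.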
# [6] = Volume of distribution at steady state in Beagle dog at 1 mg/kg, iv or 1 mg/kg, po by LC-MS analysis; format: ADME, organism-based, Canis lupus familiaris; conditions: in vivo, read-out: Vdss; how it was run: as §1
# Cytochrome P450 2C19 = Cytochrome P450 2C19 (Homo sapiens, UniProt P33261); experiment: Inhibition of recombinant human CYP2C19; format: ADME
# Sequence of Cytochrome P450 2C19 (P33261 whole entry): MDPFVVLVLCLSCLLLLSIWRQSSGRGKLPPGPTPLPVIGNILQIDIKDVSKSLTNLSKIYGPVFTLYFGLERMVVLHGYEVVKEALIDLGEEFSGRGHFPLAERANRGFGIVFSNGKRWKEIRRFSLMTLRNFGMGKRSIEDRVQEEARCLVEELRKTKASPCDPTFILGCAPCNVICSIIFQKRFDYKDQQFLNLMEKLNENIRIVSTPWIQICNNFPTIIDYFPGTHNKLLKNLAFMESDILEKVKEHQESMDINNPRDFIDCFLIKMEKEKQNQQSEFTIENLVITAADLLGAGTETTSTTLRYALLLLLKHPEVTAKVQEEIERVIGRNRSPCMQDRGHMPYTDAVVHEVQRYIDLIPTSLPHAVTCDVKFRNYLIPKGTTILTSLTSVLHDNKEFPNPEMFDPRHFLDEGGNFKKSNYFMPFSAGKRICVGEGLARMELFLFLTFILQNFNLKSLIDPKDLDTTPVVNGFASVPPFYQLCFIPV
# hERG (KCNH2) = hERG (KCNH2) (Homo sapiens, UniProt Q12809); experiment: Inhibition of human ERG
# Sequence of hERG (KCNH2) (Q12809 whole entry): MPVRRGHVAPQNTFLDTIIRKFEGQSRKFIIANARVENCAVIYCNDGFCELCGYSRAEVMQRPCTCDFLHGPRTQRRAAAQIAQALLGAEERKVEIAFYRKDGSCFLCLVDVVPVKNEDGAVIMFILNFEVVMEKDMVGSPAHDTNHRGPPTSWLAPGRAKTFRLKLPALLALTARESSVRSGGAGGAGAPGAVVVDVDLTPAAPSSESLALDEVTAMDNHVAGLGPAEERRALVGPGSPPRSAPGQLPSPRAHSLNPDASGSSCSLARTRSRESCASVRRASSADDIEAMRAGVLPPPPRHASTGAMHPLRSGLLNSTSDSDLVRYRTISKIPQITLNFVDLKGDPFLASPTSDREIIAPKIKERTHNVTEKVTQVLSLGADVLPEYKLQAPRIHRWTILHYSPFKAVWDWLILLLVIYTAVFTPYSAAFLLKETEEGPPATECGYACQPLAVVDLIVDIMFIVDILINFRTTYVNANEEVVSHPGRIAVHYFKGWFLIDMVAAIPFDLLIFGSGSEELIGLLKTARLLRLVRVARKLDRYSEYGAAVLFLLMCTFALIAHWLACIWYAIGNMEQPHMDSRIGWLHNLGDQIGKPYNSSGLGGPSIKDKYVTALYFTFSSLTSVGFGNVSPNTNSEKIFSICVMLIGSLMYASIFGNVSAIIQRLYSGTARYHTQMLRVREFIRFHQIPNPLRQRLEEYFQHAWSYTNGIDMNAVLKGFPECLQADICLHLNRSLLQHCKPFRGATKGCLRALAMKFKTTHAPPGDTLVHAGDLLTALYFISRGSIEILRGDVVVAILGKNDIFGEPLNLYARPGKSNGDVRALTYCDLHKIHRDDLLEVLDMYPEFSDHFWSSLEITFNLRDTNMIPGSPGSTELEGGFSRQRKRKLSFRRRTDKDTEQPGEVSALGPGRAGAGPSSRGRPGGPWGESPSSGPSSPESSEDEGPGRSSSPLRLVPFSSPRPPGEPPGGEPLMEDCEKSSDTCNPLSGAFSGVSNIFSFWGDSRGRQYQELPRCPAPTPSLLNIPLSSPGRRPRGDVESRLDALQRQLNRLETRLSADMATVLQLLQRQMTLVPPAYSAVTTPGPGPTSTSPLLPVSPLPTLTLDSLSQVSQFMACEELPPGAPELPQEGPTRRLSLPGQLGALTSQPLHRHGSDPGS
# Mus musculus = experiment: In vivo inhibition of ABHD6 in po dosed ICR mouse brain measured 4 hrs post dose in presence of FP-Rh probe by gel-based ABPP assay; format: functional
# How it was run: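 Male ICR mice, 6–12 weeks old, given single oral doses (0.5–32 mg/kg, n = 3) in PEG400:ethanol:PBS (7/2/1 v/v/v) at 5 mL/kg. Brains were removed 4 h later and one hemisphere processed for gel-based ABPP. Proteome was labeled with FP-Rh (1 µM, 30 min) and read by in-gel fluorescence relative to vehicle.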
# Rattus norvegicus [7] = experiment: Antinociceptive activity in po dosed Sprague-Dawley rat brain assessed as inhibition of MGLL activity measured after 4 hrs post dose in presence of FP-Rh probe by gel-based ABPP assay; format: functional
# How it was run: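 Male Sprague Dawley rats, 6–12 weeks old, given single oral doses (0.03–10 mg/kg) in 0.5% methylcellulose at 5 mL/kg. Brains were taken 4 h post-dose and forebrain sections excised from one hemisphere. Brain proteome was labeled with FP-Rh (1 µM, 30 min) and analyzed by SDS-PAGE with in-gel fluorescence. Band intensity was normalized to vehicle.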
# Rattus norvegicus [8] = experiment: Antinociceptive activity in Sprague-Dawley rat assessed as reduction in formalin-evoked paw licking duration at 3 mg/kg, po administered 4 hrs prior to formalin challenge and measured between 0 to 15 mins post formalin challenge; format: functional, organism-based
# Rattus norvegicus [9] = experiment: Antinociceptive activity in Sprague-Dawley rat assessed as reduction in formalin-evoked paw licking duration at 3 mg/kg, po administered 4 hrs prior to formalin challenge and measured between 10 to 30 mins post formalin challenge; format: functional, organism-based
# [10] = molecular target: ATP-dependent translocase ABCB1 (Homo sapiens, UniProt P08183); experiment: Inhibition of P-gp (unknown origin) at 10 uM; format: ADME
# Sequence of ATP-dependent translocase ABCB1 (P08183 whole entry): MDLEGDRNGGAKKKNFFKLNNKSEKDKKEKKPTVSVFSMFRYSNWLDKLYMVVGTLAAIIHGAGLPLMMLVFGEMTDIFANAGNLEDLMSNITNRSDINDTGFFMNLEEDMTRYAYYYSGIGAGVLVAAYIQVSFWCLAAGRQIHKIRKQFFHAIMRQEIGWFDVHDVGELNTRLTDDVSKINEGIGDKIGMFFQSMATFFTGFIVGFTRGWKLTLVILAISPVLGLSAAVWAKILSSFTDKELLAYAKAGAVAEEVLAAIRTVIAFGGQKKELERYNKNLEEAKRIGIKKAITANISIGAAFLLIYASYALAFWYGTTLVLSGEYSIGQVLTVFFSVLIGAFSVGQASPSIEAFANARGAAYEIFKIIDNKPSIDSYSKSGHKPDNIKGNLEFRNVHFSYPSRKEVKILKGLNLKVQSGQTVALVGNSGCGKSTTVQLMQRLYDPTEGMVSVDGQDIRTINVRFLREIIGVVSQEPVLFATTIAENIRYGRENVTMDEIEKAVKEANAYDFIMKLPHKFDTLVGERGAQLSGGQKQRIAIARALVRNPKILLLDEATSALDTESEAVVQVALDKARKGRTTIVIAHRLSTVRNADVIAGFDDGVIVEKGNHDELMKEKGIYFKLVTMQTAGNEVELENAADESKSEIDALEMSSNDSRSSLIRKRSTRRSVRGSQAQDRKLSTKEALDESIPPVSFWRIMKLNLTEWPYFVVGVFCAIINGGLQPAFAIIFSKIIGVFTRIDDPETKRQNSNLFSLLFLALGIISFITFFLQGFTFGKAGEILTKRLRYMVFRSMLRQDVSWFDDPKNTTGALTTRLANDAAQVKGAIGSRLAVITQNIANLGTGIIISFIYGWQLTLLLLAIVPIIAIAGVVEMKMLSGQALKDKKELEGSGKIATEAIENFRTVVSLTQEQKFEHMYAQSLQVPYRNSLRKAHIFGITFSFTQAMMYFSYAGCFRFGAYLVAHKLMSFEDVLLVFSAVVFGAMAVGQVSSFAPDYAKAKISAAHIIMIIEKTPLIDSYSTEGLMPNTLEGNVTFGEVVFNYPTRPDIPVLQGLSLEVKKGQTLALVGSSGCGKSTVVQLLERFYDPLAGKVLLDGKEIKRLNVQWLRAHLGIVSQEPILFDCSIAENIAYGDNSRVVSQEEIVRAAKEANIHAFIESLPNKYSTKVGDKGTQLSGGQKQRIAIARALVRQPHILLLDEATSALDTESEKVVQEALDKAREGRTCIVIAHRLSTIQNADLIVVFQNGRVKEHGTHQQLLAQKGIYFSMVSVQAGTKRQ
# [11] = molecular target: T3, Solute carrier family 22 member 2 (Homo sapiens, UniProt O15244); experiment: Inhibition of OCT2 (unknown origin) at 10 uM; format: ADME
# T3 sequence (O15244 whole entry): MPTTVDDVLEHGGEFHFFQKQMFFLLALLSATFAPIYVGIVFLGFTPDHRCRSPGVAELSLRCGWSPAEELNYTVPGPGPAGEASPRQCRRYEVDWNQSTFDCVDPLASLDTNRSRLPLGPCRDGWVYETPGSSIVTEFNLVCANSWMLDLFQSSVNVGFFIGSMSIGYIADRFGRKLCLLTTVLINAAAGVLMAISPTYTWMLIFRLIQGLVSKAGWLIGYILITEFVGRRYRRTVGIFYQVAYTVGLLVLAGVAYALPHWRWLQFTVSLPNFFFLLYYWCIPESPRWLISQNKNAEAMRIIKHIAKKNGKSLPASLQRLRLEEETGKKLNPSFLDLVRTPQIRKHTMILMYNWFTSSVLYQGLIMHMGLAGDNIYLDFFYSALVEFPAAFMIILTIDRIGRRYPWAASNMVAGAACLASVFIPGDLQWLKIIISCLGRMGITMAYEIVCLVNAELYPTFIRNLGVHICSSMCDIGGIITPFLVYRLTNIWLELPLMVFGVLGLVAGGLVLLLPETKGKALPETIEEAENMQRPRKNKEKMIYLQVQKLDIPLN
structure (smiles),measurement,setting,value
O=C(OC(C(F)(F)F)C(F)(F)F)N1CCN(Cc2ccc(C(F)(F)F)cc2N2CCCC2)CC1 [ELCUBRAGISTAT],microsomal CLint,[1],19 µL/min/mg
same,inhibition,[2],Active
same,inhibition,[3],Active
same,Tmax,[4],8 h
same,Tmax,[5],1 h
same,Vd,[6],1.2 L/kg
same,IC50,Cytochrome P450 2C19,> 50 µM
same,IC20,hERG (KCNH2),7 µM
same,ED50,Mus musculus,32 mg/kg
same,ED50,Rattus norvegicus [7],0.5 mg/kg
same,Activity,Rattus norvegicus [8],Active
same,Activity,Rattus norvegicus [9],Active
same,inhibition (INH),[10],Not Active
same,inhibition (INH),[11],Not Active
